Experimental data published in ChEMBL document CHEMBL4007430, “Synthesis and Cytostatic and Antiviral Profiling of Thieno-Fused 7-Deazapurine Ribonucleosides” (J Med Chem, 2017).

Key:
CCRF-CEM [1] = experiment: Inhibition of mitosis in human CCRF-CEM cells assessed as pH3Ser10 positive cells at IC50 after 24 hrs by flow cytometric analysis (reference value: 1.74%); format: functional
Hepatitis C virus [2] = experiment: Anti-HCV activity against Hepatitis C virus genotype 2a infected in human Huh7 replicon cells after 96 hrs by luciferase reporter gene assay; format: functional, cell-based, Hepacivirus hominis; settings: Huh-7, 96 h
CCRF-CEM [3] = experiment: Inhibition of DNA synthesis in human CCRF-CEM cells assessed as decrease in BrdU incorporation by measuring synthesized DNA levels at IC50 after 24 hrs by propidium iodide staining-based flow cytometric analysis (reference value: 52.66%); format: functional
U2OS = experiment: Cytotoxicity against human U2OS cells assessed as cell growth inhibition after 72 hrs by MTS assay; format: functional, cell-based
[4] = Drug level in human BJ cells at 10 umol/L measured per 5 x 10^5 cells after 1 hr by UPLC-MS/MS analysis; format: ADME, cell-based; settings: 10 µM
[5] = Drug level in human HCT116 cells at 10 umol/L measured per 5 x 10^5 cells after 3 hrs by UPLC-MS/MS analysis; format: ADME, cell-based; settings: hct-116, 3 h, 10 µM
CCRF-CEM [6] = experiment: Cell cycle arrest in human CCRF-CEM cells assessed as accumulation at S phase at IC50 after 24 hrs by propidium iodide staining-based flow cytometric analysis (reference value: 44.20%); format: functional
CCRF-CEM [7] = experiment: Inhibition of DNA synthesis in human CCRF-CEM cells assessed as decrease in BrdU incorporation by measuring synthesized DNA levels at 5 times IC50 after 24 hrs by propidium iodide staining-based flow cytometric analysis (reference value: 52.66%); format: functional
CCRF-CEM [8] = experiment: Cell cycle arrest in human CCRF-CEM cells assessed as accumulation at G0/G1 phase at 5 times IC50 after 24 hrs by propidium iodide staining-based flow cytometric analysis (reference value: 41.11%); format: functional
[9] = Drug level in human HCT116 cells at 1 umol/L measured per 5 x 10^5 cells after 3 hrs by UPLC-MS/MS analysis; format: ADME, cell-based; settings: hct-116, 3 h, 1 µM
CCRF-CEM [10] = experiment: Inhibition of RNA synthesis in human CCRF-CEM cells assessed as decrease in BrU incorporation by measuring synthesized RNA levels at IC50 after 24 hrs by propidium iodide staining-based flow cytometric method (reference value: 53.09%); format: functional
CCRF-CEM [11] = experiment: Cell cycle arrest in human CCRF-CEM cells assessed as accumulation at G2/M phase at 5 times IC50 after 24 hrs by propidium iodide staining-based flow cytometric analysis (reference value: 14.70%); format: functional
K562 = experiment: Cytotoxicity against human K562 cells assessed as cell growth inhibition after 72 hrs by MTS assay; format: functional, cell-based; settings: K562, 72 h
In short: (§1)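 Cells were exposed to compound for 3 days, then stained with MTS as a quantitative metabolic read-out. IC50 is the concentration that inhibits cell growth by 50%.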

A549 = experiment: Cytotoxicity against human A549 cells assessed as cell growth inhibition after 72 hrs by MTS assay; format: functional, cell-based; settings: A549, 72 h; in short: as §1
[12] = Cytotoxicity against human HuH7 cells; format: cell-based, Huh-7
[13] = Drug level in human HCT116 cells at 10 umol/L measured per 5 x 10^5 cells after 1 hr by UPLC-MS/MS analysis; format: ADME, cell-based; settings: hct-116, 1 h, 10 µM
CCRF-CEM [14] = experiment: Inhibition of RNA synthesis in human CCRF-CEM cells assessed as decrease in BrU incorporation by measuring synthesized RNA levels at 5 times IC50 after 24 hrs by propidium iodide staining-based flow cytometric method (reference value: 53.09%); format: functional
[15] = Drug level in human BJ cells at 1 umol/L measured per 5 x 10^5 cells after 3 hrs by UPLC-MS/MS analysis; format: ADME, cell-based; settings: 1 µM
Hepatitis C virus [16] = experiment: Anti-HCV activity against Hepatitis C virus genotype 1b infected in human Huh7 replicon cells after 96 hrs by luciferase reporter gene assay; format: functional, cell-based, Hepacivirus hominis; settings: Huh-7, 96 h
[17] = Drug level in human BJ cells at 10 umol/L measured per 5 x 10^5 cells after 3 hrs by UPLC-MS/MS analysis; format: ADME, cell-based; settings: 10 µM
CCRF-CEM [18] = experiment: Induction of apoptosis in human CCRF-CEM cells assessed as accumulation at subG1 phase at 5 times IC50 after 24 hrs by propidium iodide staining-based flow cytometric analysis (reference value: 2.32%); format: functional
MRC5 = experiment: Cytotoxicity against human MRC5 cells assessed as cell growth inhibition after 72 hrs by MTS assay; format: cell-based; settings: MRC5, 72 h; in short: as §1
[19] = Drug level in human HCT116 cells at 1 umol/L measured per 5 x 10^5 cells after 1 hr by UPLC-MS/MS analysis; format: ADME, cell-based; settings: hct-116, 1 h, 1 µM
CCRF-CEM [20] = experiment: Inhibition of mitosis in human CCRF-CEM cells assessed as pH3Ser10 positive cells at 5 times IC50 after 24 hrs by flow cytometric analysis (reference value: 1.74%); format: functional
CCRF-CEM [21] = experiment: Cell cycle arrest in human CCRF-CEM cells assessed as accumulation at G2/M phase at IC50 after 24 hrs by propidium iodide staining-based flow cytometric analysis (reference value: 14.70%); format: functional
CCRF-CEM [22] = experiment: Cell cycle arrest in human CCRF-CEM cells assessed as accumulation at G0/G1 phase at IC50 after 24 hrs by propidium iodide staining-based flow cytometric analysis (reference value: 41.11%); format: functional
HCT-116 [23] = experiment: Cytotoxicity against human HCT116 cells assessed as cell growth inhibition after 72 hrs by MTS assay; format: functional, cell-based; settings: HCT-116, 72 h; in short: as §1
BJ = experiment: Cytotoxicity against human BJ cells assessed as cell growth inhibition after 72 hrs by MTS assay; format: cell-based; in short: as §1
HL-60 = experiment: Cytotoxicity against human HL60 cells assessed as reduction in cell viability after 72 hrs by XTT assay; format: functional, cell-based; settings: HL-60, 72 h
In short: (§2)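 Cells were incubated with compound for 3 days. Viability was then measured with the XTT tetrazolium assay.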

CCRF-CEM [24] = experiment: Inhibition of mitosis in human CCRF-CEM cells assessed as pH3Ser10 positive cells after 24 hrs by flow cytometric analysis; format: functional, cell-based
CCRF-CEM [25] = experiment: Cytotoxicity against human CCRF-CEM cells assessed as cell growth inhibition after 72 hrs by MTS assay
CCRF-CEM [26] = experiment: Induction of apoptosis in human CCRF-CEM cells assessed as accumulation at subG1 phase at IC50 after 24 hrs by propidium iodide staining-based flow cytometric analysis (reference value: 2.32%); format: functional
[27] = Cytotoxicity against mrp-1/mdr-1 overexpressing human CEM-DNR-bulk cells assessed as cell growth inhibition after 72 hrs by MTS assay; format: functional, cell-based
In short: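 Cells were exposed to compound for 3 days, then stained with MTS as a quantitative metabolic read-out.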

HepG2 = experiment: Cytotoxicity against human HepG2 cells assessed as reduction in cell viability after 72 hrs by XTT assay; format: functional, cell-based; settings: HepG2, 72 h; in short: as §2
CCRF-CEM [28] = experiment: Cell cycle arrest in human CCRF-CEM cells assessed as accumulation at S phase at 5 times IC50 after 24 hrs by propidium iodide staining-based flow cytometric analysis (reference value: 44.20%); format: functional
HeLa S3 = experiment: Cytotoxicity against human HeLaS3 cells assessed as reduction in cell viability after 72 hrs by XTT assay; format: functional, cell-based; settings: HeLa S3, 72 h; in short: as §2
[29] = Cytotoxicity against human K562-TAX cells assessed as cell growth inhibition after 72 hrs by MTS assay; format: functional, cell-based; in short: as §1
HCT-116 [30] = experiment: Cytotoxicity against p53 deficient human HCT116 cells assessed as cell growth inhibition after 72 hrs by MTS assay; format: functional, cell-based; settings: HCT-116, 72 h; in short: as §1

CSc1ncnc2c1c1ccsc1n2[C@@H]1O[C@H](CO)[C@@H](O)[C@H]1O
pH3Ser10+ cells (%) (CCRF-CEM [1]): 1.36% | EC50 (Hepatitis C virus [2]): 800 nM | BrdU+ cells (%) (CCRF-CEM [3]): 52.99% | IC50 (U2OS): 350 nM | Drug uptake [4]: 331.6 pmol | Drug uptake [5]: 444 pmol | Activity (CCRF-CEM [6]): 47.81% | BrdU+ cells (%) (CCRF-CEM [7]): 56.64% | Activity (CCRF-CEM [8]): 33.16% | Drug uptake [9]: 293.6 pmol | BrU+ cells (%) (CCRF-CEM [10]): 37.25% | Activity (CCRF-CEM [11]): 13.58% | IC50 (K562): 510 nM | IC50 (A549): 800 nM | CC50 [12]: > 44400 nM | Drug uptake [13]: 320.7 pmol | BrU+ cells (%) (CCRF-CEM [14]): 23.92% | Drug uptake [15]: 253.6 pmol | EC50 (Hepatitis C virus [16]): 130 nM | Drug uptake [17]: 633.7 pmol | Activity (CCRF-CEM [18]): 3.53% | IC50 (MRC5): 46000 nM | Drug uptake [19]: 278.5 pmol | pH3Ser10+ cells (%) (CCRF-CEM [20]): 1.13% | Activity (CCRF-CEM [21]): 11.83% | Activity (CCRF-CEM [22]): 40.36% | IC50 (HCT-116 [23]): 200 nM | IC50 (BJ): 6900 nM | IC50 (HL-60): 860 nM | Activity (CCRF-CEM [24]): Dose-dependent effect | IC50 (CCRF-CEM [25]): 200 nM | Activity (CCRF-CEM [26]): 2.79% | IC50 [27]: > 50000 nM | IC50 (HepG2): 680 nM | Activity (CCRF-CEM [28]): 53.26% | IC50 (HeLa S3): 300 nM | IC50 [29]: > 50000 nM | IC50 (HCT-116 [30]): 270 nM

Cc1ncnc2c1c1sccc1n2[C@@H]1O[C@H](CO)[C@@H](O)[C@H]1O
pH3Ser10+ cells (%) (CCRF-CEM [1]): 0.89% | EC50 (Hepatitis C virus [2]): 60 nM | BrdU+ cells (%) (CCRF-CEM [3]): 50.76% | IC50 (U2OS): 200 nM | Activity (CCRF-CEM [6]): 57.85% | BrdU+ cells (%) (CCRF-CEM [7]): 60.89% | Activity (CCRF-CEM [8]): 28.72% | BrU+ cells (%) (CCRF-CEM [10]): 33.92% | Activity (CCRF-CEM [11]): 15.1% | IC50 (K562): 140 nM | IC50 (A549): 210 nM | CC50 [12]: > 44400 nM | BrU+ cells (%) (CCRF-CEM [14]): 47.83% | EC50 (Hepatitis C virus [16]): 110 nM | Activity (CCRF-CEM [18]): 16.72% | IC50 (MRC5): 1660 nM | pH3Ser10+ cells (%) (CCRF-CEM [20]): 3.55% | Activity (CCRF-CEM [21]): 12.41% | Activity (CCRF-CEM [22]): 29.74% | IC50 (HCT-116 [23]): 50 nM | IC50 (BJ): 150 nM | IC50 (HL-60): 210 nM | Activity (CCRF-CEM [24]): Dose-dependent effect | IC50 (CCRF-CEM [25]): 20 nM | Activity (CCRF-CEM [26]): 13.5% | IC50 [27]: > 50000 nM | IC50 (HepG2): 440 nM | Activity (CCRF-CEM [28]): 56.18% | IC50 (HeLa S3): 720 nM | IC50 [29]: 720 nM | IC50 (HCT-116 [30]): 70 nM
